Results: ChEMBL document CHEMBL5661979, “Pharmacological inhibition of BMK1 suppresses tumor growth through promyelocytic leukemia protein” (Cancer Cell, 2010)

Assays:
[1] = target: T1, Serine/threonine-protein kinase 4 (Homo sapiens) (UniProt Q13043); assay: Inhibition of MST1 in human HeLa cells lysate at 10 uM pre incubated for 15 mins followed by ATP acyl phosphate probe addition and measured after 10 mins by LC-MS/MS analysis relative to control; assay type: subcellular; details: time 25.0 min
T1 sequence (whole entry): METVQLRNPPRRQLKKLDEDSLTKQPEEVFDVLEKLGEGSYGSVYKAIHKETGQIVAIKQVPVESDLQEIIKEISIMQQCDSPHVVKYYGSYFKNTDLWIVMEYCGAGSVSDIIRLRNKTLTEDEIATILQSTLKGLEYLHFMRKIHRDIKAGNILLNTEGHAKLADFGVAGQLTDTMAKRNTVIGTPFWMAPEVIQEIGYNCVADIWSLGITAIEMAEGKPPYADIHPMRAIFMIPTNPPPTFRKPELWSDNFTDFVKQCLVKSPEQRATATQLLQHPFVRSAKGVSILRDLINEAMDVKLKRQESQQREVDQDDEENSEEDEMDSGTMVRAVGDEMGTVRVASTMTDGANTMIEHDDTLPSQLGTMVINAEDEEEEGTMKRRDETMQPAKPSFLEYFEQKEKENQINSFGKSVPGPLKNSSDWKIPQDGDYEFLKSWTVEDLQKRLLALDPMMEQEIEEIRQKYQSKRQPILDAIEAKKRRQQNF

[2] = target: STE20-like serine/threonine-protein kinase (Homo sapiens, UniProt Q9H2G2); assay: Inhibition of SLK in human HeLa cells lysate at 50 uM pre incubated for 15 mins followed by ADP acyl phosphate probe addition and measured after 10 mins by LC-MS/MS analysis relative to control; assay type: subcellular; details: time 25.0 min
Chain of STE20-like serine/threonine-protein kinase (Q9H2G2 whole entry, looked up): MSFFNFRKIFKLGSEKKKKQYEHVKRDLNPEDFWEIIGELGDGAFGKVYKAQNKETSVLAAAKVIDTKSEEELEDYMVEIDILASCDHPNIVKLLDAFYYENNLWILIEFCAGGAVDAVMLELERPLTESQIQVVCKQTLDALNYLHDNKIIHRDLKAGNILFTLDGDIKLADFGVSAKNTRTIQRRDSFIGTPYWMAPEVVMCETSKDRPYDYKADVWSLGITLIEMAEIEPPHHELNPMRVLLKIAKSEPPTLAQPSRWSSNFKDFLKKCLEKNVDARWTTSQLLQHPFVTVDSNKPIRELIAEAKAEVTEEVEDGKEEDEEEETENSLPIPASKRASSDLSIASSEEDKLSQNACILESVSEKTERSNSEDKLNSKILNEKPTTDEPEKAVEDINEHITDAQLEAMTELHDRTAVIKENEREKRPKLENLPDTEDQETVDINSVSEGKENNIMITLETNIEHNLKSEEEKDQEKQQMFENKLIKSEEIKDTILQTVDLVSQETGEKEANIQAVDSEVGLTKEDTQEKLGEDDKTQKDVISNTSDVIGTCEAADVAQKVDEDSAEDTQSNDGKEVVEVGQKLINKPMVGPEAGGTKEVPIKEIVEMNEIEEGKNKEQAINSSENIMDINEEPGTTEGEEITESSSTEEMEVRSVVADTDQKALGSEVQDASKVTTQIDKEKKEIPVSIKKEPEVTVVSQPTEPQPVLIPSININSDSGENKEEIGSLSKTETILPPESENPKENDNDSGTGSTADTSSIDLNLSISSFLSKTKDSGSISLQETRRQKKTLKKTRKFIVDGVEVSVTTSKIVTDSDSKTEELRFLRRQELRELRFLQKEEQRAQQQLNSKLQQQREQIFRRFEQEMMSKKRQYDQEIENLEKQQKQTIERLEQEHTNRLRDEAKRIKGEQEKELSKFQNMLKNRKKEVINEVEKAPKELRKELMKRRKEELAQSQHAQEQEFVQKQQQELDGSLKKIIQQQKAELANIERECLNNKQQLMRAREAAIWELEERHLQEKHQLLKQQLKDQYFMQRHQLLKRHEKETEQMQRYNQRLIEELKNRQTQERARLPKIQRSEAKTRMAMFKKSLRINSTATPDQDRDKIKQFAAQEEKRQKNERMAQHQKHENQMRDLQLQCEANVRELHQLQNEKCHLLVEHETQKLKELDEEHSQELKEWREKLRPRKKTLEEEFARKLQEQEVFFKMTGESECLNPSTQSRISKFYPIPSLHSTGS

[3] = Clearance in Sprague-Dawley rat at 1 mg/kg, iv measured up to 8 hrs by LC-MS/MS analysis; assay type: ADME, organism-based; details: in vivo
Summary of the method: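 Sprague-Dawley rats given one intravenous dose or one oral dose of 2 mg/kg. Plasma drug concentrations were followed over time, with samples taken out to 8 hr after dosing. PK parameters (clearance, volume of distribution, half-life, oral bioavailability, Cmax) were calculated from these concentration–time data.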

[4] = target: MAP/microtubule affinity-regulating kinase 3 (Homo sapiens, UniProt P27448); assay: Inhibition of MARK3 in human HeLa cells lysate pre incubated for 15 mins followed by ADP acyl phosphate probe addition and measured after 10 mins by LC-MS/MS analysis; assay type: subcellular
Chain of MAP/microtubule affinity-regulating kinase 3 (P27448 whole entry): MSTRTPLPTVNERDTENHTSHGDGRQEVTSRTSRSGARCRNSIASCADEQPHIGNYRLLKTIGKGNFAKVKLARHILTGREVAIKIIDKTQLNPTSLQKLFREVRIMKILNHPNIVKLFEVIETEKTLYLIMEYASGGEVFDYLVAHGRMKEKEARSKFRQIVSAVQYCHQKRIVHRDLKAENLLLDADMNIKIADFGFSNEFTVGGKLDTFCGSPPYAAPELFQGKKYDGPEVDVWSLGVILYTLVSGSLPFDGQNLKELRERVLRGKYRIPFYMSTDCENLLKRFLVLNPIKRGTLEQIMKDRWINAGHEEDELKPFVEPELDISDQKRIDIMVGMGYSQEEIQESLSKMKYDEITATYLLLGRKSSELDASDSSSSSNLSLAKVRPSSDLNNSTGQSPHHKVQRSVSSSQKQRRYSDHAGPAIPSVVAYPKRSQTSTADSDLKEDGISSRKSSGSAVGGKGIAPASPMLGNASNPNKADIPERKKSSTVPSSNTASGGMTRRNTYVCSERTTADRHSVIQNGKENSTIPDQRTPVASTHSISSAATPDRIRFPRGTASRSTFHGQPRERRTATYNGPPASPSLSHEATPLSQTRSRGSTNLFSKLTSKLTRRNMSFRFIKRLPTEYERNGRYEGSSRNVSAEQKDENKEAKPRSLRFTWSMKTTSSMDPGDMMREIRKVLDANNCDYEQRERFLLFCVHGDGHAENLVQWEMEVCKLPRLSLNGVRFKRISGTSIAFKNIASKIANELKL

[5] = Toxicity in C57Bl/6 mouse assessed as effect on globulin level at 50 mg/kg, ip for 14 days (reference value: 2.3 g/dl); assay type: organism-based; details: in vivo, 336 h, time 14 day
[6] = Inhibition of SRPK1/2 in human HeLa cells lysate at 2 uM pre incubated for 15 mins followed by ADP acyl phosphate probe addition and measured after 10 mins by LC-MS/MS analysis relative to control; details: 25 min, condition cancer
[7] = target: Serine/threonine-protein kinase Nek9 (Homo sapiens, UniProt Q8TD19); assay: Inhibition of NEK9 in human HeLa cells lysate pre incubated for 15 mins followed by ATP acyl phosphate probe addition and measured after 10 mins by LC-MS/MS analysis; assay type: subcellular
Chain of Serine/threonine-protein kinase Nek9 (Q8TD19 whole entry, the tested form may be a part): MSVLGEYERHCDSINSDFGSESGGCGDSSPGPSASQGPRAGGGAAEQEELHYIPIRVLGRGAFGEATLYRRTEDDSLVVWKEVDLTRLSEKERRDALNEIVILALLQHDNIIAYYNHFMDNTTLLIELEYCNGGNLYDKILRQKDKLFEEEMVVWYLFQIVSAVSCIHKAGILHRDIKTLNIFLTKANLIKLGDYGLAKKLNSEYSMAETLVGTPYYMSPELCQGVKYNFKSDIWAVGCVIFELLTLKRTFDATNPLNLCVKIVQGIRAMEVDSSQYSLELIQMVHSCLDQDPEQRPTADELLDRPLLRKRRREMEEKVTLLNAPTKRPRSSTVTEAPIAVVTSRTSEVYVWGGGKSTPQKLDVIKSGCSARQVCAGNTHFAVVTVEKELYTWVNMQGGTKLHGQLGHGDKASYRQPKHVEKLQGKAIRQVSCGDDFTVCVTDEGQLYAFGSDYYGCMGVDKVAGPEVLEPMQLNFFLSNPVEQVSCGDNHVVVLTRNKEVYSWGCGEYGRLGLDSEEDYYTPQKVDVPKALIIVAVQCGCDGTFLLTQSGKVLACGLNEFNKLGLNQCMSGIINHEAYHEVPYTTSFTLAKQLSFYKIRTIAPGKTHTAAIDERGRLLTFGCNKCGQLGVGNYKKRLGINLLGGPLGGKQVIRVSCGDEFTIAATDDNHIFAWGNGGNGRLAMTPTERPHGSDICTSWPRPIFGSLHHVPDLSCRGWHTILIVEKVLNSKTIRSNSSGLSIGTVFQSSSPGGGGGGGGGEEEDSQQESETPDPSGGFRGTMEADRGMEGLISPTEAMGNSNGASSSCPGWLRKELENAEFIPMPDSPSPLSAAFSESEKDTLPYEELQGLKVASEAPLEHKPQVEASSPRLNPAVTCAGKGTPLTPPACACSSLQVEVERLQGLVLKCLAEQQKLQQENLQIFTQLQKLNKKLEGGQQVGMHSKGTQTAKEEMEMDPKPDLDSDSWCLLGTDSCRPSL

[8] = target: Tyrosine-protein kinase JAK1 (Homo sapiens, UniProt P23458); assay: Inhibition of JAK1 domain 2 in human HeLa cells lysate pre incubated for 15 mins followed by ATP acyl phosphate probe addition and measured after 10 mins by LC-MS/MS analysis; assay type: subcellular
Chain of Tyrosine-protein kinase JAK1 (P23458 whole entry, the tested form may be a part): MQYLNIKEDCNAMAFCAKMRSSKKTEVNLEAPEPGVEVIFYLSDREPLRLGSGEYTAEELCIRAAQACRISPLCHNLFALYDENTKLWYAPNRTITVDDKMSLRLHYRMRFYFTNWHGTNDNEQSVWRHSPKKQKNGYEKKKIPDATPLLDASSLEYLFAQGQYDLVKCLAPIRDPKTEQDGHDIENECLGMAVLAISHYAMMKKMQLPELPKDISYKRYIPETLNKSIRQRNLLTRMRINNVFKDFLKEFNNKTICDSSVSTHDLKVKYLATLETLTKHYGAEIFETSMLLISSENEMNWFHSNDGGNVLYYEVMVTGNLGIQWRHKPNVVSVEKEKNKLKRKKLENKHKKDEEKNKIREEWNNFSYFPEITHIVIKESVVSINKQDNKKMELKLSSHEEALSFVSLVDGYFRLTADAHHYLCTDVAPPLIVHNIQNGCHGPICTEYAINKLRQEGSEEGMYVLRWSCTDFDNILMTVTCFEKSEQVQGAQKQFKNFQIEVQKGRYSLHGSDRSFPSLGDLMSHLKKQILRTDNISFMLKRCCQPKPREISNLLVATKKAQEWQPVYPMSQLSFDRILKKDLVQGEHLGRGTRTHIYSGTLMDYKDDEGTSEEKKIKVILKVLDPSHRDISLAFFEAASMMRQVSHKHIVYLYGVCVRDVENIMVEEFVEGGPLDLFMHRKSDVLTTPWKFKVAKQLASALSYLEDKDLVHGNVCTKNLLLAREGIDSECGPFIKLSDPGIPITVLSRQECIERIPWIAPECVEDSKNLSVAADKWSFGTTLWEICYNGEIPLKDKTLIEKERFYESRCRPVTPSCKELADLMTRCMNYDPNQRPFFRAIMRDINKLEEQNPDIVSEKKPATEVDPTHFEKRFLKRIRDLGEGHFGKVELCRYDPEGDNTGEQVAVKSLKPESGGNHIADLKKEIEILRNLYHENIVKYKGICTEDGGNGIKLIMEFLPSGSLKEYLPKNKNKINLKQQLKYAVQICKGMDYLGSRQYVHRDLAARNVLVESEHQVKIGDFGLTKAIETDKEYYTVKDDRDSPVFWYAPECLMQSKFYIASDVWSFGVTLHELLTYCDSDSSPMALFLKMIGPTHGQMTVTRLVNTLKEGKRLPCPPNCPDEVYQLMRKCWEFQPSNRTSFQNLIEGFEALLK

[9] = Plasma concentration in Sprague-Dawley rat at 2 mg/kg, po measured after 30 mins by LC-MS/MS analysis; assay type: ADME, organism-based
[10] = target: Dual specificity mitogen-activated protein kinase kinase; MEK1/2 (Homo sapiens, UniProt P36507+Q02750); assay: Inhibition of MAP2K1/MAP2K2in human HeLa cells lysate at 2 uM pre incubated for 15 mins followed by ADP acyl phosphate probe addition and measured after 10 mins by LC-MS/MS analysis relative to control; assay type: subcellular; details: time 25.0 min
Chain of Dual specificity mitogen-activated protein kinase kinase; MEK1/2 (P36507 whole entry, looked up): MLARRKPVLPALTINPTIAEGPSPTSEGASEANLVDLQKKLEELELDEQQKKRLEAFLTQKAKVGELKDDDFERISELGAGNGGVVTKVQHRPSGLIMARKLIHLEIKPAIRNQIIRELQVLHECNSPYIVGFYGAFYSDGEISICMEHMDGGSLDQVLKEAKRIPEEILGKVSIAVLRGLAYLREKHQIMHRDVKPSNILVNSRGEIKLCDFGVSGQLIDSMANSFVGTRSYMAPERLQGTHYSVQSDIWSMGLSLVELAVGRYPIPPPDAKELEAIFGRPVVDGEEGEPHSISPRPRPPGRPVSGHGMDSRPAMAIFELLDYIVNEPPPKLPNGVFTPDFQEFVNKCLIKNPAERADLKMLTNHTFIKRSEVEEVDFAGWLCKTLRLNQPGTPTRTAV
Chain of Dual specificity mitogen-activated protein kinase kinase; MEK1/2 (Q02750 whole entry, looked up): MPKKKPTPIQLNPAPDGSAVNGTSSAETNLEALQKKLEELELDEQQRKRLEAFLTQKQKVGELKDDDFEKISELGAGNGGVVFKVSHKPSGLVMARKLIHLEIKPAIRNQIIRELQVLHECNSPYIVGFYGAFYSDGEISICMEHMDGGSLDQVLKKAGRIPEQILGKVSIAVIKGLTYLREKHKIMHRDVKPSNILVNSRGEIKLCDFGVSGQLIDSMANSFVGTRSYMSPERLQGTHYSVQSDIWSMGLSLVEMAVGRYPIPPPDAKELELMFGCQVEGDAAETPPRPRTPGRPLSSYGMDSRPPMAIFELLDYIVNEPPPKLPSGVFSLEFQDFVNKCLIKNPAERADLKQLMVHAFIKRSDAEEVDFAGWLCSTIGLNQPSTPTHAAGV

[11] = target: T2, Phosphatidylinositol 5-phosphate 4-kinase type-2 alpha (Homo sapiens) (UniProt P48426); assay: Inhibition of PIP5K2A in human HeLa cells lysate at 2 uM pre incubated for 15 mins followed by ATP acyl phosphate probe addition and measured after 10 mins by LC-MS/MS analysis relative to control; assay type: subcellular; details: time 25.0 min
T2 sequence (whole entry): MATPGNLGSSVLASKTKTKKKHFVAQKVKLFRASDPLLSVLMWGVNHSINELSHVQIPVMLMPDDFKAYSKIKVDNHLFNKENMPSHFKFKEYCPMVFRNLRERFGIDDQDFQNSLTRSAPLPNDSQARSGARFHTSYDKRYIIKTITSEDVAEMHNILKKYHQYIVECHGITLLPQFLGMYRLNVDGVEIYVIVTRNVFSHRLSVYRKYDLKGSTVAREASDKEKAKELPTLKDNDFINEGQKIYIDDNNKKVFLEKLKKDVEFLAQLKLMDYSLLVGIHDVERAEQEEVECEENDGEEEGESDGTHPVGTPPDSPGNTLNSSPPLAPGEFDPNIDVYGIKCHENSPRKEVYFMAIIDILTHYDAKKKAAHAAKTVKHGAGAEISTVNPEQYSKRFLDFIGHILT

[12] = target: T3, Serine/threonine-protein kinase D3 (Homo sapiens) (UniProt O94806); assay: Inhibition of PKD3 in human HeLa cells lysate at 50 uM pre incubated for 15 mins followed by ADP acyl phosphate probe addition and measured after 10 mins by LC-MS/MS analysis relative to control; assay type: subcellular; details: time 25.0 min
T3 sequence (whole entry): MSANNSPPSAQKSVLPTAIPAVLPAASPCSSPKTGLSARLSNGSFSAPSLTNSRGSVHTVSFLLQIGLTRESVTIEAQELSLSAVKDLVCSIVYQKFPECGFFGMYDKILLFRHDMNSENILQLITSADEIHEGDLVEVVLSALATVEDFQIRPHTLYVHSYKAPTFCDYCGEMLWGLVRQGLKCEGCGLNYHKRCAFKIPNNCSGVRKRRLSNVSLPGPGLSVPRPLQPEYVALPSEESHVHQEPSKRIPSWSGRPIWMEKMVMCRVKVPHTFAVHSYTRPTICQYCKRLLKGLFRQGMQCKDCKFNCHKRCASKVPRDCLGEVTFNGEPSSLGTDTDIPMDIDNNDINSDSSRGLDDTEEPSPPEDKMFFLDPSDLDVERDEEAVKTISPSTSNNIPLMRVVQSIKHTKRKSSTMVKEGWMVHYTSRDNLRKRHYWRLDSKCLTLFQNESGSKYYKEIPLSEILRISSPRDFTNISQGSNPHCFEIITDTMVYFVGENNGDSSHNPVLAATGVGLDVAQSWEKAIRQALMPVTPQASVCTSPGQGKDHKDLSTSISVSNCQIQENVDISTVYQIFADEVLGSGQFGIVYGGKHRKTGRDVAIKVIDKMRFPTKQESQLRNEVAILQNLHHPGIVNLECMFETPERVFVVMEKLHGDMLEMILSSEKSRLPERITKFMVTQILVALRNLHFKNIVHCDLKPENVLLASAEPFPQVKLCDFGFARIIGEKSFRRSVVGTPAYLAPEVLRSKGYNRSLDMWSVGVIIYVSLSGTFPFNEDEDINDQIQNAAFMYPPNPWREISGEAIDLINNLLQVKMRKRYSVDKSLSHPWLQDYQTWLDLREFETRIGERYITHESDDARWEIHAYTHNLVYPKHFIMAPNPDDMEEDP

CCOc1cc(N2CCC(O)CC2)ccc1Nc1ncc2c(n1)N(C)c1ccccc1C(=O)N2C
inhibition [1]: 1.1% | inhibition [2]: 20.9% | clearance [3]: 26 mL/min/kg | IC50 [4]: > 50 µM | Activity [5]: 2.5 g/dL | inhibition at 2 µM [6]: 12.7% | IC50 [7]: > 50 µM | IC50 [8]: > 50 µM | concentration at 0.5 h [9]: ~500 nM | inhibition [10]: 0.6% | inhibition [11]: -4.6% | inhibition [12]: -0.5%
